Assay results: ChEMBL document CHEMBL1146679, “Synthesis and biological evaluation of pyrrolo[2,1-c][1,4]benzodiazepine (PBD) C8 cyclic amine conjugates” (2004)

What was measured:
Nucleic Acid [1] = assay: In vitro induced thermal stabilization of duplex DNA melting after incubation with the compound (20 uM) at 37 C for 0 h; type: functional; settings: Bos taurus
In short: (§1)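 Duplex calf thymus DNA (100 µM in DNAp) mixed with ligand (20 µM), 5:1 molar ratio, in 10 mM NaH2PO4/Na2HPO4 + 1 mM Na2EDTA, pH 7.00 ± 0.01; held at 37 °C for 0, 4 or 18 h before thermal melting; ΔTm relative to DNA alone, ±0.1 °C, at least 3 determinations.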

A2780 [2] = assay: Concentration required to inhibit A2780 cell growth when compared with control after incubation for 96 hr at 37 C; type: functional, cell-based; settings: Homo sapiens
In short: (§2)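 Human ovarian tumour lines (SKOV-3, A2780, A2780cisR, CH1, CH1cisR) exposed to agent for 96 h at 37 °C; growth compared with PBD-free controls; IC50 taken as concentration giving 50% growth inhibition.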

CH1 [3] = assay: Resistance factor was determined as IC50 cisplatin-resistant/parent for human CH1cisR tumor ovarian cell line; type: functional
In short: (§3)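 Resistance factor computed as IC50 in cisplatin-resistant line divided by IC50 in parent line, for the A2780/A2780cisR and CH1/CH1cisR pairs, from 96 h, 37 °C growth-inhibition assays against PBD-free controls.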

Nucleic Acid [4] = assay: In vitro induced thermal stabilization of duplex DNA melting after incubation with the compound (20 uM) at 37 C for 18 h; type: functional; settings: Bos taurus; in short: as §1
CH1 [5] = assay: Concentration required to inhibit CH1 tumor cell growth when compared with control after incubation for 96 hr at 37 C; type: functional, cell-based; settings: Homo sapiens; in short: as §2
A2780 [6] = assay: Resistance factor was determined as IC50 cisplatin-resistant/parent for human A2780 ovarian cell line; type: functional; in short: as §3
SK-OV-3 = assay: Concentration required to inhibit SKOV-3 cell growth when compared with control after incubation for 96 hr at 37 C; type: functional, cell-based; settings: Homo sapiens; in short: as §2
CH1 [7] = assay: Concentration required to inhibit CH1cisR tumor cell growth when compared with control after incubation for 96 hr at 37 C; type: functional, cell-based; settings: Homo sapiens; in short: as §2
Nucleic Acid [8] = assay: In vitro induced thermal stabilization of duplex DNA melting after incubation with the compound (20 uM) at 37 C for 4 h; type: functional; settings: Bos taurus; in short: as §1
A2780 [9] = assay: Concentration required to inhibit A2780cisR cell growth when compared with control after incubation for 96 h at 37 C; type: functional, cell-based; settings: Homo sapiens; in short: as §2
Nucleic Acid [10] = assay: gIn vitro induced thermal stabilization of duplex DNA melting after incubation with the compound (20 uM) at 37 C for 0 h; type: functional; settings: Bos taurus; in short: as §1
[11] = Activity in NCI standard hollow fibre assay after subcutaneous administration; type: functional
[12] = Total activity in NCI standard hollow fibre assay; type: functional
[13] = Activity in NCI standard hollow fibre assay after intraperitoneal administration; type: functional

Row | SMILES | ΔTm (Nucleic Acid [1]) | Concentration (A2780 [2]) | RF (CH1 [3]) | ΔTm (Nucleic Acid [4]) | Concentration (CH1 [5]) | RF (A2780 [6]) | Concentration (SK-OV-3) | Concentration (CH1 [7]) | ΔTm (Nucleic Acid [8]) | Concentration (A2780 [9]) | ΔTm (Nucleic Acid [10]) | Score [11] | Score [12] | Score [13]
1 | COc1cc2c(cc1OCc1ccccc1)N=C[C@@H]1CCCN1C2=O | 0.2 °C | 0.17 µM | 1 | 0.4 °C | 0.145 µM | 2.8 | 0.46 µM | 0.145 µM | 0.4 °C | 0.48 µM |  |  |  | 
2 | COc1cc2c(cc1OCCC(=O)N1CCCCC1)N=C[C@@H]1CCCN1C2=O | 0.8 °C | 3.2 µM | 1.6 | 1.2 °C | 4.9 µM | 4.5 | 23.5 µM | 7.9 µM | 0.9 °C | 14.5 µM |  |  |  | 
3 | COc1cc2c(cc1OC)C(=O)N1CCC[C@H]1C=N2 | 0.2 °C | 0.064 µM | 1.3 | 0.6 °C | 0.082 µM | 2.4 | 1.7 µM | 0.11 µM | 0.4 °C | 0.155 µM |  |  |  | 
4 | COc1cc2c(cc1OCCC(=O)N1CCCC1)N=C[C@@H]1CCCN1C2=O |  | 1.5 µM | 1.3 | 1.2 °C | 1.4 µM | 2.9 | 5.4 µM | 1.85 µM | 0.9 °C | 4.3 µM | 0.5 °C |  |  | 
5 | COc1cc2c(cc1OCCC(=O)N1Cc3ccccc3C1)N=C[C@@H]1CCCN1C2=O | 1 °C | 0.23 µM | 2 | 1.3 °C | 0.24 µM | 4 | 1.45 µM | 0.42 µM | 1.1 °C | 0.94 µM |  | 2 | 40 | 40
6 | COc1cc2c(cc1OCCC(=O)N1CCc3ccccc31)N=C[C@@H]1CCCN1C2=O | 0.7 °C | 1.55 µM | 2 | 1.2 °C | 1.5 µM | 3.2 | 5.8 µM | 3 µM | 1 °C | 4.9 µM |  |  |  | 
